Key:
[1] = target: T1, ATP-dependent translocase ABCB1 (Homo sapiens, UniProt P08183); test: Inhibition of human MDR1 expressed in mouse NIH/3T3 cells assessed as inhibition of daunomycin efflux incubated for 30 mins by flow cytometry; assay type: cell-based, NIH3T3
Procedure, shortened: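 Ki for DNM efflux. MDR1-G185 NIH-3T3 cells were incubated 30 min at 37 °C with DNM (2 μM) and varying compound concentrations, then read by flow cytometry. Fluorescence was converted to % P-gp inhibition, normalized to cells treated with 5 mM sodium orthovanadate (100%). Ki was fitted from I = (Imax × S)/(Ki + S). Mean ± SD of three independent experiments in triplicate.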

[2] = Intrinsic cytotoxicity against mouse NIH/3T3 cells transfected with human MDR1 by MTT assay; assay type: ADME, cell-based, NIH3T3
Procedure, shortened: (§1)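 Intrinsic cytotoxicity was measured by MTT in parental NIH-3T3 and MDR1-G185 cells. CC50 came from a four-parameter logistic fit. The top tested concentration was 60 μM, limited by DMSO toxicity, and growth at 60 μM is given as % of untreated control. Mean ± SD of three independent experiments in duplicate.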

[3] = Intrinsic cytotoxicity against mouse NIH/3T3 cells by MTT assay; assay type: cell-based, NIH3T3; procedure, shortened: as §1
[4] = target: T1, ATP-dependent translocase ABCB1; test: Inhibition of human MDR1 expressed in mouse NIH/3T3 cells assessed as reduction in daunomycin IC50 at 1 uM by MTT assay; assay type: cell-based; details: nih3t3, 1 µM
Procedure, shortened: (§2)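 Parental NIH-3T3 and MDR1-G185 cells were grown in DMEM with 10% iFBS. They were exposed to increasing DNM or VLB (up to 500 ng/mL) with or without compound at fixed 1, 3 or 10 μM. Growth was read by MTT, and IC50 came from a four-parameter logistic fit. Mean ± SD of two independent experiments in triplicate.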

[5] = target: T1, ATP-dependent translocase ABCB1; test: Inhibition of human MDR1 expressed in mouse NIH/3T3 cells assessed as reduction in daunomycin IC50 at 3 uM by MTT assay; assay type: cell-based; details: nih3t3, 3 µM
Procedure, shortened: as §2, with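 “fit. Reversal index = IC50 without compound / IC50 with compound in MDR1 cells.” for “fit.”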

[6] = target: T1, ATP-dependent translocase ABCB1; test: Inhibition of human MDR1 expressed in mouse NIH/3T3 cells assessed as reduction in daunomycin IC50 at 10 uM by MTT assay; assay type: cell-based; details: nih3t3, 10 µM
Procedure, shortened: as §2, with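 “fit. Reversal index = IC50 without compound / IC50 with compound in MDR1 cells.” for “fit.”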

[7] = target: T1, ATP-dependent translocase ABCB1; test: Inhibition of human MDR1 expressed in mouse NIH/3T3 cells assessed as reduction in vinblastine IC50 at 1 uM by MTT assay; assay type: cell-based; details: nih3t3, 1 µM
Procedure, shortened: as §2, with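 “fit. Reversal index = IC50 without compound / IC50 with compound in MDR1 cells.” for “fit.”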

[8] = target: T1, ATP-dependent translocase ABCB1; test: Inhibition of human MDR1 expressed in mouse NIH/3T3 cells assessed as reduction in vinblastine IC50 at 3 uM by MTT assay; assay type: cell-based; details: nih3t3, 3 µM
Procedure, shortened: as §2, with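 “fit. Reversal index = IC50 without compound / IC50 with compound in MDR1 cells.” for “fit.”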

[9] = target: T1, ATP-dependent translocase ABCB1; test: Inhibition of human MDR1 expressed in mouse NIH/3T3 cells assessed as reduction in vinblastine IC50 at 10 uM by MTT assay; assay type: cell-based; details: nih3t3, 10 µM
Procedure, shortened: as §2, with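 “fit. Reversal index = IC50 without compound / IC50 with compound in MDR1 cells.” for “fit.”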

[10] = target: T1, ATP-dependent translocase ABCB1; test: Potency index, ratio of daunomycin reversal index to compound reversal index for human MDR1 expressed in mouse NIH/3T3 cells at 1 uM; assay type: cell-based; details: nih/3t3, 1 µM
Procedure, shortened: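 Each RI comes from the MTT dose-response of DNM or VLB (up to 500 ng/mL), with or without modulator.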

[11] = Intrinsic cytotoxicity against mouse NIH/3T3 cells assessed as cell growth at 60 uM by MTT assay; assay type: cell-based, NIH3T3; details: read-out: Activity; procedure, shortened: as §1
[12] = target: T1, ATP-dependent translocase ABCB1; test: Inhibition of human MDR1 expressed in mouse NIH/3T3 cells assessed as daunomycin retention at 10 uM incubated for 30 mins by flow cytometry; assay type: cell-based; set-up: scale not given: the % may be the effect or the level left; details: nih3t3, 0.5 h
Procedure, shortened: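 DNM retention by flow cytometry. MDR1-G185 NIH-3T3 cells in log phase were seeded 24 h before at 10^5 cells/well. They were incubated 30 min at 37 °C in DMEM + 10% iFBS with DNM (2 μM), with or without compound (10 μM). Cells were then washed twice in ice-cold PBS, trypsinized and read immediately for single-cell fluorescence.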

[13] = target: T1, ATP-dependent translocase ABCB1; test: Potency index, ratio of vinblastine reversal index to compound reversal index for human MDR1 expressed in mouse NIH/3T3 cells at 3 uM; assay type: cell-based; details: nih/3t3, 3 µM

T1 sequence (P08183 whole entry): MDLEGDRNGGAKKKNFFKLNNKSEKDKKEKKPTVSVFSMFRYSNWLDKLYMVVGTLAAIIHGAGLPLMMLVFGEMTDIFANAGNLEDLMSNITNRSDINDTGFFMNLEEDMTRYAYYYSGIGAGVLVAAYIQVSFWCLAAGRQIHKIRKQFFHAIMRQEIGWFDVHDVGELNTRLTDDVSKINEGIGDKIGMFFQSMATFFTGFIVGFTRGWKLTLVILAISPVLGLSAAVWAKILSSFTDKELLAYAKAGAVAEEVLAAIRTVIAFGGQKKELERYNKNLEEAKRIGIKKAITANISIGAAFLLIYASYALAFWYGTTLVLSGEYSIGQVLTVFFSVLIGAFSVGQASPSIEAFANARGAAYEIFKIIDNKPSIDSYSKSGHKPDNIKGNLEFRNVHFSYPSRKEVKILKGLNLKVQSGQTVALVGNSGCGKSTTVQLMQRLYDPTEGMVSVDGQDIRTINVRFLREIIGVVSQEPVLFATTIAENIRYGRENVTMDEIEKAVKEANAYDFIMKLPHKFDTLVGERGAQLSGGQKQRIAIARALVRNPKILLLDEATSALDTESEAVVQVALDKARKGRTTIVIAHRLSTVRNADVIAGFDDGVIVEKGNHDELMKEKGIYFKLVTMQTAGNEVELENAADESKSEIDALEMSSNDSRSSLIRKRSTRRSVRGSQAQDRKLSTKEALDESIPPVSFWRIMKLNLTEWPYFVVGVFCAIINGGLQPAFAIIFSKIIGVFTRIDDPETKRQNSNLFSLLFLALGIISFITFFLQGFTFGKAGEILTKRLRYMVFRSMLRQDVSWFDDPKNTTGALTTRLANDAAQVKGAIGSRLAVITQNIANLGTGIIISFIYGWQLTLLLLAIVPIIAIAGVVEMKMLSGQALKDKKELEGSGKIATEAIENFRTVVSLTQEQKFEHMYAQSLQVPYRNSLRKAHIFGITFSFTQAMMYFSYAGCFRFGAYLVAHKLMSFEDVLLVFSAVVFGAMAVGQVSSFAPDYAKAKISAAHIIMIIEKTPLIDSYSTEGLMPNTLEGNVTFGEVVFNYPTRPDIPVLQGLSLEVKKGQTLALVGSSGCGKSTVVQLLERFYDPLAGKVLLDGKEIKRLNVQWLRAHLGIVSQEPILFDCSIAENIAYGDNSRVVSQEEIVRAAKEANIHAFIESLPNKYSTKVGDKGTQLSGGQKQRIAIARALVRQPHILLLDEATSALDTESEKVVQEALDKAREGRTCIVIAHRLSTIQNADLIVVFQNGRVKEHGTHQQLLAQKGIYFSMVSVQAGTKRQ

| SMILES | Ki [1] [µM] | fold change (FC) [4] | fold change (FC) [5] | fold change (FC) [6] | fold change (FC) [7] | fold change (FC) [8] | fold change (FC) [9] | Ratio [10] | Activity [12] [%] | Ratio [13] | CC50 [2] [µM] | CC50 [3] [µM] | viability at 60 µM [11] [%] |
| --- | --- | --- | --- | --- | --- | --- | --- | --- | --- | --- | --- | --- | --- |
| CC(=O)O[C@H]1CC[C@](C)(O)[C@]23OC(C)(C)[C@H]([C@H](OC(=O)/C=C/c4ccccc4)[C@H](OC(=O)c4ccccc4)[C@]12C)[C@H]3OC(=O)N(C)C | 1.21 | 11.8 | 13.9 | 16.3 | 11.2 | 37.7 | 90.2 | 3 | – | – | 24 | 56.3 | – |
| CC(=O)O[C@H]1CC[C@]2(C)O[C@@H]3[C@H]4[C@H](OC(=O)/C=C/c5ccccc5)[C@H](OC(=O)c5ccccc5)[C@@]1(C)[C@]32OC4(C)C | 0.5 | 5.9 | 8.7 | 15.6 | 15.2 | 75.8 | 125.2 | – | – | 2 | 27.9 | 29.4 | – |
| CC(=O)O[C@H]1CC[C@](C)(OC(=O)CNCC(C)C)[C@]23OC(C)(C)[C@H]([C@H](OC(=O)/C=C/c4ccccc4)[C@H](OC(=O)c4ccccc4)[C@]12C)[C@H]3OC(C)=O | 0.63 | 10 | 15.1 | 22.2 | 20.6 | 49.1 | 82.9 | 3 | – | – | 34.6 | 37.3 | – |
| CC(=O)O[C@H]1CC[C@](C)(OC(C)=O)[C@]23OC(C)(C)[C@H]([C@H](OC(=O)/C=C/c4ccccc4)[C@H](OC(=O)c4ccccc4)[C@]12C)[C@H]3OC(C)=O | 0.52 | 6.9 | 10.3 | 15.2 | 21.2 | 58.2 | 91.7 | – | 85 | 2 | 51.6 | > 60 | 68.1 |

Further molecules by falling Ki [1], results first:

| Ki [1] [µM] | fold change (FC) [4] | fold change (FC) [5] | fold change (FC) [6] | fold change (FC) [7] | fold change (FC) [8] | fold change (FC) [9] | Ratio [10] | Activity [12] [%] | Ratio [13] | SMILES | CC50 [2] [µM] | CC50 [3] [µM] | viability at 60 µM [11] [%] |
| --- | --- | --- | --- | --- | --- | --- | --- | --- | --- | --- | --- | --- | --- |
| 1.52 | – | – | – | – | – | – | – | 83 | – | CC(=O)O[C@H]1CC[C@](C)(O)[C@]23OC(C)(C)[C@H]([C@H](OC(=O)/C=C/c4ccccc4)[C@H](OC(=O)c4ccccc4)[C@]12C)[C@H]3OC(=O)CCl | 5.3 | 7.4 | – |
| 0.6 | 7 | 11.1 | 16.3 | 18.5 | 86.6 | 149.2 | – | 83 | 2 | CC(=O)O[C@H]1CC[C@](C)(O)[C@]23OC(C)(C)[C@H]([C@H](OC(=O)/C=C/c4ccccc4)[C@H](OC(=O)c4ccccc4)[C@]12C)[C@H]3OS(C)(=O)=O | 31.7 | > 60 | 69.1 |
| 0.28 | 5.6 | 9.1 | 15.1 | 23.7 | 30.3 | 86.6 | – | 83 | – | CC(=O)O[C@H]1CC[C@](C)(O)[C@]23OC(C)(C)[C@H]([C@H](OC(=O)/C=C/c4ccccc4)[C@H](OC(=O)c4ccccc4)[C@]12C)[C@H]3O | 25.5 | 26.1 | – |
| 0.13 | 11.8 | 14.7 | 16.1 | 17.4 | 56 | 113.5 | 3 | – | 2 | CC(=O)O[C@H]1CC[C@](C)(O)[C@]23OC(C)(C)[C@H]([C@H](OC(=O)/C=C/c4ccccc4)[C@H](OC(=O)c4ccccc4)[C@]12C)[C@H]3OC(=O)c1cccnc1 | 32.6 | > 60 | 67.7 |
